Source: PubChem BioAssay
GSTO1 counter: inhibitors of recombinant GSTO1, primary screen, counter-screen for RBBP9 inhibitor project, biochemical, fluorescence polarization | Glutathione S-transferase omega-1 (Homo sapiens), P78417 | activity-based probe fluorescence polarization | inhibition, % at 5.96 µM | 300,000 tested, 1.1% active;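 active means inhibition above the campaign mean inhibition plus 3 SD, cut at about 35% in these data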;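 further: 0% = GSTO1-1 with DMSO and 100% = wells lacking GSTO1-1 enzyme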
PAD4 FP inh: human PAD4 inhibitors, primary screen, biochemical, fluorescence polarization, 1536-well format. Protein-arginine deiminase type-4 (Homo sapiens), Q9UM07. recombinant PAD4, RCA probe fluorescence polarization. inhibition, % at 6.36 µM. 330,000 tested, 0.41% active;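 active means percent inhibition above a cutoff equal to the mean of all tested compounds plus 3 SD, cut at about 15% in these data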;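 further: 0% = PAD4 with RCA probe and DMSO and 100% = probe without PAD4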
Target sequence (Q9UM07 whole entry, looked up): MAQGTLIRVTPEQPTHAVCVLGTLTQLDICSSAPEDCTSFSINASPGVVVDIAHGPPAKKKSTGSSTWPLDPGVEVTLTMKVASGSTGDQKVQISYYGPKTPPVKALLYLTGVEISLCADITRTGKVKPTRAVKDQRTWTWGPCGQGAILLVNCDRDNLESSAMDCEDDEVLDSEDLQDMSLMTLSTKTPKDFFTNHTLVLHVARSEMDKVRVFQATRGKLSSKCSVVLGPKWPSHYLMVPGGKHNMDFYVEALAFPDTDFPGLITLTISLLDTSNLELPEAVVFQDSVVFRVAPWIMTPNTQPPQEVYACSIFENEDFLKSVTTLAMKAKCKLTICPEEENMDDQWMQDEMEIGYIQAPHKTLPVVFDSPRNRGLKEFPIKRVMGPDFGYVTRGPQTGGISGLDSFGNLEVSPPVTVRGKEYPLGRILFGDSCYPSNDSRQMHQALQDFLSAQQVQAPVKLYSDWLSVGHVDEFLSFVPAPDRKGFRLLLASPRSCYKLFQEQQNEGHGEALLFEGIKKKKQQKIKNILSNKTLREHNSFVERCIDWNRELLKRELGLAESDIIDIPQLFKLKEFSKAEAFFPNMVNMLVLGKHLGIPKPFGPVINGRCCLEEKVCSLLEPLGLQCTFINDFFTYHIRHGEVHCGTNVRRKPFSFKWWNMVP
PRMT1 inh: PRMT1 methyltransferase inhibitors, primary screen, biochemical, fluorescence polarization. Protein arginine N-methyltransferase 1 (Homo sapiens), Q99873. recombinant PRMT1, activity-based probe fluorescence polarization. inhibition, % at 2.79 µM. 370,000 tested, 1.3% active. AID 652257, 2013;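 active means inhibition above about 21% made by adding two undisclosed values, limit read from the data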
TDP2 inh: human TDP2 enzyme inhibitors, primary screen, biochemical, epi absorbance, recombinant enzyme; T5PNP hydrolysis, p-nitrophenol absorbance 415 nm; inhibition, % at 12.8 µM; Tyrosyl-DNA phosphodiesterase 2 (Homo sapiens), O95551; AID 720702, 2013; 370,000 tested, 0.34% active;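 active means inhibition above the mean of all tested compounds plus 3 SD, set per campaign, cut at about 25% in these data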;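 further: 0% = DMSO with enzyme and 100% = buffer with substrate but no TDP2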
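Test system: human TDP2 enzyme; Input: 120 nM TDP2 per well; Buffer or medium: Mg2+-containing Tris-HCl buffer, pH 7.5; Reagent: 5 mM T5PNP; Dosing: 12.8 µM single point, 1% DMSO; Incubation: reaction 2 h, 37 °C; Detection: p-Nitrophenol epi absorbance; Read-out: % inhibition relative to enzyme-containing and enzyme-free wells; Replicates: single well per compound.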
Apaf1 inhib: inhibitors of human Apaf-1 apoptosome, primary screen, biochemical, DEVD-Rh110 fluorescence, uHTS; Apoptotic protease-activating factor 1 (Homo sapiens), O14727; reconstituted apoptosome caspase-3 activity; inhibition, % at 20 µM; 330,000 tested, 0.71% active; AID 489030, 2010; active means inhibition of at least 40% at 20 µM;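 further: plate controls were DMSO wells for no effect and DEVD-CHO caspase inhibitor wells for full effect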
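Material: reconstituted apoptosome with Apaf-1, cytochrome c, caspase-9, procaspase-3, dATP. Technique: Rh110 fluorescence intensity. Buffer or medium: pH 7.5 Hepes buffer with CHAPS, BSA, DTT. Times: 30 min plus 50 min, RT.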
PRMT1 inh conf: PRMT1 methyltransferase inhibitors, confirmation, biochemical, fluorescence polarization, triplicate; 3,300 tested, 42% active; shares compounds with PRMT1 inh; recombinant His-PRMT1, activity-based probe fluorescence polarization; inhibition, % at 2.79 µM; AID 687036, 2013;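 active means mean inhibition across replicates above the hit cutoff derived for the earlier primary screen, cut at about 22% in these data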
* marks the source's active call; other numbers are inactive results; · = not tested or not shown; ! = repeats disagree. In the library only some 2.6% were active in any assay of this set; here they are far more common.

SMILES	GSTO1 counter	PAD4 FP inh	PRMT1 inh	TDP2 inh	Apaf1 inhib	PRMT1 inh conf
CCOC(=O)c1cc(CC)sc1/N=C/C1C(=O)NC(=S)NC1=O	-9.6	-3.0	41.1*	9.8	0.7	12.1
CCC(=NCC1CCCO1)c1c(O)n(-c2ccc(OC)cc2)c(=O)[nH]c1=O (stereo not drawn)	0.4	3.6	6.3	0.3	-0.7	·
ClC(Cl)=C(c1ccc(Cl)cc1)c1ccc(Cl)cc1	3.7	3.0	-4.5	-5.3	-1.6	·
COc1ccc(C2=NCC(=S)Nc3ccc(Cl)cc32)cc1Cl	2.0	-1.4	40.2*	4.3	15.5	-2.1
CCC(c1nnnn1Cc1ccccc1)N1CCC(n2c(=O)[nH]c3ccccc32)CC1 (stereo not drawn)	·	·	-0.9	9.1	·	·
CN1CCC2(CC1)C(C#N)=C(N)NC(S)=C2C#N	-15.6	-22.1	30.6*!	30.4*!	16.5	18.9
CCOP(=S)(OCC)Oc1cc(C)nc(C(C)C)n1	·	·	-1.2	10.9	·	·
Nc1c2c(nc3ccccc13)CCN(Cc1ccccc1)C2	7.4	-1.4	44.3*	4.7	9.7	9.1
COc1ccc(/C=C2/C(=O)NC(=O)N(C3CCCCC3)C2=O)cc1CSc1ccccn1	25.2	-7.1	25.9*	8.2	7.1	5.9
O=C1CC[C@@]2(O)[C@H]3Cc4ccc(O)c5c4[C@@]2(CCN3CC2CC2)C1O5 (stereo partly drawn)	·	·	-3.6	-7.0	·	·
CN(C)c1ccc(/C=C2/C(=O)NC(=O)N(Cc3ccco3)C2=O)cc1	14.3	-0.8	28.9*	14.6	0.2	3.2
CC(=O)c1ccc2c(c1)C1C(Cl)C(Sc3ccccc3[N+](=O)[O-])CC1C(C(=O)O)N2 (stereo not drawn)	5.2	-2.6	49.3*	6.3	·	22.6*
CCOC(=O)C1CCCN(c2ccc([N+](=O)[O-])c3nonc23)C1 (stereo not drawn)	·	·	122.3*	7.5	·	135.2*
S=P(N1CCCCCC1)(N1CC1)N1CC1	·	·	30.5*	1.7	·	-3.5
CC[C@@H](O)C[C@H]1CCC[C@@]2(C[C@@H]3OC(=O)/C=C/[C@@](C)(O)[C@@H](O)[C@H](C)[C@@H](O)[C@H](OC4CCC(N(C)C)C(C)O4)[C@@H](O)[C@](C)(O)CCCCC/C=C/[C@@H]4CC(C)(C)O[C@@]4(O)C[C@H](O2)[C@H]3C)O1 (stereo partly drawn)	·	·	-2.7	-5.3	·	·
O=C1NS(=O)c2cc([N+](=O)[O-])cc([N+](=O)[O-])c21 (stereo not drawn)	15.7	1.0	37.8*	-1.2	-1.1	26.6*
C[C@]12CCC3C(CC[C@@H]4C[C@H](O)CC[C@]34C)C1CCC2=O (stereo partly drawn)	·	-0.8	-5.4	-13.1	6.0	·
COc1ccc(CN2C(=O)NC(=O)/C(=C/c3ccc([N+](=O)[O-])s3)C2=O)cc1	27.1	-47.9	31.4*	10.1	37.0	65.7*
COc1ccc(CCNCC2CCCO2)cc1 (stereo not drawn)	2.7	-3.6	2.3	12.2	1.9	·
CC(C)(C)OC(=O)NCCCCC(N)[P+](=O)O (stereo not drawn)	·	·	6.0	7.2	·	·
O=C1NC(=S)N(c2ccc(F)cc2)C(=O)/C1=C/c1ccccc1O	-2.0	-3.0	1.9	1.3	-0.3	·
COc1ccc(N2C(=O)NC(=O)/C(=C/c3ccc([N+](=O)[O-])s3)C2=O)cc1	30.1	-8.7	19.1	-6.3	25.7	·
CC[n+]1c(/C=C/C=C/c2ccc(N(C)C)cc2)sc2ccccc21	-55.5	-14.7	-6.3	-3.4	2.1	·
CCN(CC)c1ccc(/C=C2/C(=O)NC(=O)N(Cc3ccco3)C2=O)cc1	17.1	-1.3	29.7*	16.6	-0.5	3.2
CCOC(=O)c1nc2ccccc2c(=O)n1-c1ccc(C)cc1	7.5	3.6	4.2	3.5	-1.4	·
SMILES	GSTO1 counter	PAD4 FP inh	PRMT1 inh	TDP2 inh	Apaf1 inhib	PRMT1 inh conf
CCOC(=O)c1c(/N=C/C2C(=O)NC(=O)NC2=O)sc2c1CCC2	-7.3	10.6	3.4	4.9	15.2	·
Cc1ccccc1-c1ccc2n1Cc1cnnn1-c1ccccc1-2	·	·	-1.6	3.6	·	·
CCN(CC)c1ccc(N=Cc2c(O)n(-c3ccccc3C)c(=O)[nH]c2=O)cc1	27.9	11.3	27.6*	7.4	17.0	-0.2
Cc1ccc2nc(-c3ccc(CN4CCC(n5nnc6ccccc65)CC4)cc3)c(-c3ccccc3)nc2c1	·	·	-3.4	-3.8	·	·
C[C@]12CCC3C(CC[C@H]4C[C@@H](O)CC[C@]34C)C1=CC[C@@H]2O (stereo partly drawn)	·	·	-2.2	1.6	·	·
O=C1NC(=O)N(CCc2ccc(F)cc2)C(=O)/C1=C/c1ccco1	17.3	-27.5	35.4*	13.9	2.1	3.3
CN1C(=O)C(=Cc2ccccc2OS(=O)(=O)c2ccccc2)C(=O)N(C)C1=O	6.9	0.8	33.9*	1.8	0.3	5.3
Clc1cc(Cl)cc(CN2Cc3cc(Br)ccc3-n3nncc3C2)c1	·	·	-1.6	-12.2	·	·
CC1CCCN(c2ccc(C(=O)N3CCC4(CC3)OCCO4)cc2[N+](=O)[O-])C1 (stereo not drawn)	12.2	1.5	2.4	-12.9	15.1	·
CCc1c(-c2ccccc2)nc2ccccc2c1C(=O)N1CCC2(CC1)OCCO2	1.4	-1.0	2.2	-10.8	4.5	·
O=C1NC(=O)N(Cc2ccc(F)cc2)C(=O)/C1=C\c1ccc([N+](=O)[O-])s1	12.8	-56.1	39.3*	7.4	33.2	71.9*
CC[n+]1c(/C=C/N(C)c2ccccc2)sc2ccc(Cl)cc21	-16.5	-53.3	29.0*	-7.0	8.9	4.5
CCCCCn1c(=O)c(C(=O)NCCc2ccccc2)c(O)c2ccccc21	3.5	-2.1	-2.9	10.4	10.0	·
COc1ccc(N2C(=O)NC(=O)/C(=C\c3ccc([N+](=O)[O-])s3)C2=O)cc1	31.9	-44.0	39.4*	-10.2	31.6	49.6*
CC[C@H](C(N)=O)N1CCCC1=O	·	·	-4.5	2.3	·	·
COc1ccc(CC2c3cc(OC)c(OC)cc3CCN2C)cc1O (stereo not drawn)	8.6	0.8	-1.6	0.0	-1.7	·
COc1ccc(C=C2C(=O)N(C)C(=O)N(C)C2=O)cc1CSc1ccccn1	2.0	-3.6	16.8	-0.7	2.2	·
Nc1nc(N)c2cnnn2n1	·	·	3.3	2.3	·	·
CCN(CC)c1ccc(N=Cc2c(O)n(Cc3ccccc3)c(=O)[nH]c2=O)cc1	6.0	-13.8	1.8	4.4	12.5	·
CCOc1ccc2nc(N=Nc3c(O)[nH]c(=S)[nH]c3=O)sc2c1	6.6	-7.8	0.4	17.3	28.0	·
Cc1cc(/C=C2/C(=O)NC(=O)N(Cc3ccco3)C2=O)c(C)n1-c1ccccc1	6.1	-2.8	18.4	-9.7	-52.9	·
CCOC(=O)c1cc(CC)sc1/N=C/c1c(O)[nH]c(=S)[nH]c1=O	1.3	-3.3	81.5*	6.0	-199.8	7.9
